Test results: ChEMBL document CHEMBL2176968, “Identification of less lipophilic riminophenazine derivatives for the treatment of drug-resistant tuberculosis” (J Med Chem, 2012)
Converted amounts (≈) assume the structure as drawn.

Experiments:
[1] = tested on: Vero; assay: Cytotoxicity against african green monkey Vero cells after 48 hrs by MTT assay; type: cell-based; conditions: Chlorocebus sabaeus
Method in brief: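 Vero cells were exposed to compound. The IC50 was taken as the concentration inhibiting 50% of growth relative to an untreated control.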

[2] = tested on: Mycobacterium tuberculosis; assay: Antimycobacterial activity against Mycobacterium tuberculosis H37Rv ATCC 27294 after 7 days by microplate Alamar blue assay; type: functional; conditions: H37Rv ATCC 27294, 168 h
Method in brief: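 Run in 96-well plates against M. tuberculosis H37Rv using the Alamar Blue read-out. The MIC was taken as the lowest concentration giving >90% growth inhibition.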

[3] = Selectivity index, ratio of IC50 for african green monkey Vero cells to MIC for Mycobacterium tuberculosis H37Rv ATCC 27294; type: functional

| Structure (SMILES) | IC50 [1] | MIC [2] | Selectivity Index [3] |
| --- | --- | --- | --- |
| Fc1ccc(-n2c3c/c(=N\C4CCOCC4)c(Nc4cccnc4)cc-3nc3ccccc32)cc1 | 7.36 µg/mL (≈ 15.8 µM) | 0.06 µg/mL (≈ 0.129 µM) | 123 |
| Cc1ccc(Nc2cc3nc4ccccc4n(-c4ccc(C(F)(F)F)cc4)c-3c/c2=N\C(C)C)cn1 | 34.4 µg/mL (≈ 70.6 µM) | 0.03 µg/mL (≈ 0.0615 µM) | 1147 |
| Clc1ccc(-n2c3c/c(=N\CCN4CCOCC4)c(Nc4cccnc4)cc-3nc3ccccc32)cc1 | 4.02 µg/mL (≈ 7.87 µM) | 0.25 µg/mL (≈ 0.489 µM) | 16 |
| Brc1ccc(-n2c3c/c(=N\C4CCOCC4)c(Nc4cccnc4)cc-3nc3ccccc32)cc1 | 4.48 µg/mL (≈ 8.51 µM) | 0.163 µg/mL (≈ 0.31 µM) | 27 |
| CC(C)/N=c1\cc2n(-c3ccc(OC(F)(F)F)cc3)c3ccccc3nc-2cc1Nc1cccnc1 | 4.93 µg/mL (≈ 10.1 µM) | 0.03 µg/mL (≈ 0.0613 µM) | 164 |
| COC1CCC(/N=c2\cc3n(-c4ccc(F)cc4)c4ccccc4nc-3cc2Nc2ccc(C)nc2)CC1 (centres undefined) | > 64 µg/mL | 0.06 µg/mL (≈ 0.118 µM) | 1067 |
| Cc1ncccc1Nc1cc2nc3ccccc3n(-c3ccc(Br)cc3)c-2c/c1=N\C(C)C | 39.4 µg/mL (≈ 79 µM) | 0.062 µg/mL (≈ 0.124 µM) | 635 |
| Cc1ncccc1Nc1cc2nc3ccccc3n(-c3ccc(F)cc3)c-2c/c1=N\C(C)C | 14.4 µg/mL (≈ 32.8 µM) | 0.032 µg/mL (≈ 0.0731 µM) | 449 |
| Clc1ccc(-n2c3c/c(=N\C4CCOCC4)c(Nc4cccnc4)cc-3nc3ccccc32)cc1 | 2.5 µg/mL (≈ 5.19 µM) | 0.03 µg/mL (≈ 0.0622 µM) | 83 |
| COC1CCC(/N=c2\cc3n(-c4ccc(Cl)cc4)c4ccccc4nc-3cc2Nc2cccnc2)CC1 (centres undefined) | 12 µg/mL (≈ 23.6 µM) | 0.03 µg/mL (≈ 0.0588 µM) | 401 |
| Cc1ccc(-n2c3c/c(=N\C(C)C)c(Nc4cccnc4)cc-3nc3ccccc32)cc1 | 2.71 µg/mL (≈ 6.46 µM) | 0.06 µg/mL (≈ 0.143 µM) | 45 |
| CC(C)CN1CCC(/N=c2\cc3n(-c4ccc(C(F)(F)F)cc4)c4ccccc4nc-3cc2Nc2cccnc2)CC1 | 27 µg/mL (≈ 47.3 µM) | 0.06 µg/mL (≈ 0.105 µM) | 450 |
| COC1CCC(/N=c2\cc3n(-c4ccc(C(F)(F)F)cc4)c4ccccc4nc-3cc2Nc2cccnc2)CC1 (centres undefined) | 28.3 µg/mL (≈ 52.2 µM) | 0.03 µg/mL (≈ 0.0552 µM) | 945 |
| Cc1ccc(Nc2cc3nc4ccccc4n(-c4ccc(C(F)(F)F)cc4)c-3c/c2=N\C2CCOCC2)cn1 | 35.1 µg/mL (≈ 66.3 µM) | 0.032 µg/mL (≈ 0.0604 µM) | 1098 |
| CC(C)/N=c1\cc2n(-c3ccccc3)c3ccccc3nc-2cc1Nc1cccnc1 | 3.93 µg/mL (≈ 9.69 µM) | 0.06 µg/mL (≈ 0.148 µM) | 66 |
| Cc1ncccc1Nc1cc2nc3ccccc3n(-c3ccc(C(F)(F)F)cc3)c-2c/c1=N\C(C)C | > 64 µg/mL | 0.014 µg/mL (≈ 0.0287 µM) | 4571 |
| CC(C)CN1CCC(/N=c2\cc3n(-c4ccc(OC(F)(F)F)cc4)c4ccccc4nc-3cc2Nc2cccnc2)CC1 | 5.6 µg/mL (≈ 9.55 µM) | 0.06 µg/mL (≈ 0.102 µM) | 93 |
| FC(F)(F)c1ccc(-n2c3c/c(=N\CCN4CCOCC4)c(Nc4cccnc4)cc-3nc3ccccc32)cc1 | 19.9 µg/mL (≈ 36.5 µM) | 0.125 µg/mL (≈ 0.23 µM) | 159 |
| Cc1ncccc1Nc1cc2nc3ccccc3n(-c3ccc(Cl)cc3)c-2c/c1=N\C(C)C | > 64 µg/mL | 0.055 µg/mL (≈ 0.121 µM) | 1164 |
| CC(C)CN1CCC(/N=c2\cc3n(-c4ccc(Cl)cc4)c4ccccc4nc-3cc2Nc2cccnc2)CC1 | 15.1 µg/mL (≈ 28 µM) | 0.25 µg/mL (≈ 0.465 µM) | 60 |
| COC1CCC(/N=c2\cc3n(-c4ccc(Br)cc4)c4ccccc4nc-3cc2Nc2cccnc2)CC1 (centres undefined) | 1.88 µg/mL (≈ 3.39 µM) | 0.062 µg/mL (≈ 0.112 µM) | 30 |
| Cc1ncccc1Nc1cc2nc3ccccc3n(-c3ccc(Cl)cc3)c-2c/c1=N\C1CCOCC1 | 27.4 µg/mL (≈ 55.3 µM) | 0.168 µg/mL (≈ 0.339 µM) | 163 |
| COC1CCC(/N=c2\cc3n(-c4ccc(F)cc4)c4ccccc4nc-3cc2Nc2cccnc2)CC1 (centres undefined) | > 64 µg/mL | 0.12 µg/mL (≈ 0.243 µM) | 533 |
| COC1CCC(/N=c2\cc3n(-c4ccc(Cl)cc4)c4ccccc4nc-3cc2Nc2cncc(Br)c2)CC1 (centres undefined) | > 64 µg/mL | 0.052 µg/mL (≈ 0.0883 µM) | 1231 |
| Fc1ccc(-n2c3c/c(=N\CCN4CCOCC4)c(Nc4cccnc4)cc-3nc3ccccc32)cc1 | 15.1 µg/mL (≈ 30.5 µM) | 0.5 µg/mL (≈ 1.01 µM) | 30 |
| FC(F)(F)Oc1ccc(-n2c3c/c(=N\C4CCOCC4)c(Nc4cccnc4)cc-3nc3ccccc32)cc1 | > 64 µg/mL | 0.03 µg/mL (≈ 0.0564 µM) | 2133 |
| CN1CCC(/N=c2\cc3n(-c4ccc(Cl)cc4)c4ccccc4nc-3cc2Nc2cccnc2)CC1 | 5.58 µg/mL (≈ 11.3 µM) | 0.125 µg/mL (≈ 0.253 µM) | 45 |
| CC(C)/N=c1\cc2n(-c3ccc(C(F)(F)F)cc3)c3ccccc3nc-2cc1Nc1cccnc1 | 19.7 µg/mL (≈ 41.5 µM) | 0.03 µg/mL (≈ 0.0634 µM) | 655 |
